Bioassay records: PubChem BioAssay, The Scripps Research Institute Molecular Screening Center
ASAP1 inh: inhibitors of human ASAP1 ArfGAP activity; inhibition, % at 16.5 µM; hit rate 0.19% among 360,000; ASAP1-stimulated ARF1 GTP hydrolysis, GDP FP detection; Q9ULH1; in the data active means inhibition above about 25%
Target sequence (Q9ULH1 325-724 limits assumed): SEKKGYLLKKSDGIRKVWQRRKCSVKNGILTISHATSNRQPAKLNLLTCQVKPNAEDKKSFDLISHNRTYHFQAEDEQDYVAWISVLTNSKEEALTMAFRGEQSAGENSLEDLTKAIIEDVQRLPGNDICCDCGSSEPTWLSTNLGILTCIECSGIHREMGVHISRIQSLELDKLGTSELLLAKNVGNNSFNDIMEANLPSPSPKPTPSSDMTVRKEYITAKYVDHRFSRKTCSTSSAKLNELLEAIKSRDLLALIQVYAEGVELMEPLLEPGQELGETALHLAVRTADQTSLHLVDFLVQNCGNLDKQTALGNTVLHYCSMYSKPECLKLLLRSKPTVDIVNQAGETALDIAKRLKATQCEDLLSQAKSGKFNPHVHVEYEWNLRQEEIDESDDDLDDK
ARFGAP1 inh: rat ARFGAP1 inhibition; AID 651572; Q62848; Arfgap1-stimulated ARF1 GTP hydrolysis, GDP FP detection; hit rate 0.26% among 360,000; inhibition, % at 16.5 µM;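 active means inhibition above a per-plate limit, mean inhibition of low control wells plus 3 SD, cut at about 25% in these data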
Target sequence (Q62848 1-136 limits assumed): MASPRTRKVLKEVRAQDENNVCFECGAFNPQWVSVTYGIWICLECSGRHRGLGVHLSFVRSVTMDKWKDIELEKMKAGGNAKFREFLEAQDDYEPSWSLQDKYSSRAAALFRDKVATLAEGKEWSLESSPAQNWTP
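Assay system: Rat Arfgap1 GAP domain (His6, aa 1-136), purified enzyme | Buffer or medium: HEPES 25 mM pH 7.5, NaCl 150 mM, MgCl2, DTT | Schedule: GTP hydrolysis reaction 2 h at 25 °C | Signal: FP of antibody-bound GDP Alexa 633 tracer, ex 620/em 688 nm | Measure: Percent inhibition of Arfgap1-stimulated GTP hydrolysis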
EBNA-1 inh: blocks EBNA-1 binding to DNA; EBNA-1 DNA binding, fluorescence polarization; inhibition, % at 14.8 µM; hit rate 0.34% among 300,000; in the data active means inhibition above about 28%
ZTA counter: ZTA (EBV) inhibition in EBNA-1 counter-screen | P03206 | ZTA-DNA binding, fluorescence polarization | inhibition, % at 11 µM | hit rate 0.15% among 320,000 | AID 2234; in the data active means inhibition above about 33%
EBNA-1 confirm: EBNA-1 (EBV) inhibition, confirmation | shares compounds with EBNA-1 inh | Recombinant EBNA-1 DBD, Cy5-DNA fluorescence polarization | inhibition, % at 14.8 µM | hit rate 35% among 830 | AID 2292;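 active means mean inhibition across replicates above a set limit taken from the earlier primary screen, cut at about 28% in these data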
ZTA DNA inh trip: ZTA (EBV) inhibition, triplicate counter-screen. shares compounds with EBNA-1 inh. Zta-ZRE DNA binding, Cy5 fluorescence polarization. inhibition, % at 11.1 µM. 830 tested, under 10 active;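 active means mean inhibition over triplicates above a set limit taken from the primary EBNA-1 screen, cut at about 37% in these data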;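 further: purified full length Zta protein with Cy5 labeled ZRE DNA probe; inhibitors lower polarization by freeing the labeled DNA probe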
Of the large screens only hits and unclear results are named; the others gave an inactive call (follow-up assays come after a bar, where shown). The list is not random: actives were taken first. Their share in the collection is about 0.75%.

CC1CCC(NC(=O)COC(=O)C2CC3CCCC(C2)C3=O)CC1 (configuration not stated)	none
c1ccc(OCCn2cnc3ccccc32)cc1	none
O=C(Nc1ccccc1F)c1cc2c(s1)-c1ccccc1S(=O)(=O)C2	EBNA-1 inh 53 | EBNA-1 confirm 57 | ZTA DNA inh trip inactive
O=C(NCCCCNC(=O)c1ccc(Br)s1)c1ccc(Br)s1	EBNA-1 inh 46 | EBNA-1 confirm inactive | ZTA DNA inh trip inactive
O=C(Nc1nnc(CC(c2ccccc2)c2ccccc2)s1)c1ccco1	EBNA-1 inh 37 | EBNA-1 confirm inactive | ZTA DNA inh trip inactive
O=C(N[C@H](C(=O)N1CCC[C@H]1C(=O)NC1CCCC1)C1CCCCC1)c1cccs1	none (no result: EBNA-1 inh, ZTA counter)
Cc1ccc2nc(/C(C#N)=C\c3ccc([N+](=O)[O-])o3)[nH]c2c1	none
Clc1ccccc1Nc1nc(-c2ccncc2)nc2ccccc12	none
COc1cc(Nc2cc(C)n(-c3cc(OC)cc(OC)c3)c(=O)c2)cc(OC)c1	none (no result: EBNA-1 inh, ZTA counter)
Cn1c(C(=O)NCC2CCCO2)cc2c(=O)n(C)c3ccccc3c21 (configuration not stated)	none
CCOc1ccc(NC(=O)CCC(=O)N/N=C/c2ccc3c(c2)OCO3)cc1	EBNA-1 inh 35 | EBNA-1 confirm inactive | ZTA DNA inh trip inactive
O=C(COc1ccccc1)NCc1ccc(-n2cccc2)cc1	EBNA-1 inh 92 | EBNA-1 confirm 42 | ZTA DNA inh trip inactive
O=C1N=C(N2CCC(Cc3ccccc3)CC2)S/C1=C/c1cn[nH]c1-c1ccccc1	none
N#Cc1ccc(NC(=O)COC(=O)C2Cc3ccccc3CN2C(=O)c2ccccc2)cc1 (configuration not stated)	EBNA-1 inh 33 | EBNA-1 confirm inactive | ZTA DNA inh trip inactive
CCOc1ccc(NC(=O)CCC(=O)NNC(=O)COc2ccc(C)cc2Br)cc1	EBNA-1 inh 51 | EBNA-1 confirm 99 | ZTA DNA inh trip inactive
O=c1[nH]c(CN2CCN(S(=O)(=O)c3ccc4ccccc4c3)CC2)nc2ccccc12	EBNA-1 inh 84 | EBNA-1 confirm 122 | ZTA DNA inh trip inactive
COc1ccc2cc(C(=O)CS(=O)(=O)c3ccc(Cl)cc3)c(=O)oc2c1	none (no result: EBNA-1 inh, ZTA counter)
CN(C)c1ccc(/C=N/NC(=O)c2cc(-c3ccc4c(c3)OCO4)n[nH]2)cc1	none
CC(C)[C@H](NC(=O)c1cccs1)C(=O)N1CCC[C@H]1C(=O)NCc1ccccc1	none (no result: EBNA-1 inh, ZTA counter)
Cc1ccc(CN2CCC=CS2(=O)=O)cc1	none (no result: EBNA-1 inh, ZTA counter)
CCCCCCCCN1C(=O)[C@@H](CC(=O)NCCc2ccccc2OC)C[C@@]2(C(=O)OC)C1=C[C@H](C(C)(C)C)O[C@@H]2C	none (no result: EBNA-1 inh, ZTA counter)
N#Cc1cc2c(nc1SCC(=O)Nc1nccs1)CCCCC2	EBNA-1 inh 30 | EBNA-1 confirm inactive | ZTA DNA inh trip inactive
COc1cc(NC(=S)NC(=O)c2ccc(F)cc2)ccc1NC(=O)c1ccco1	EBNA-1 inh 40 | EBNA-1 confirm 35 | ZTA DNA inh trip inactive
COC(=O)Cc1c(C)c2ccc(OCC(=O)N3CCCC(C)C3)c(C)c2oc1=O (configuration not stated)	EBNA-1 inh 48 | EBNA-1 confirm inactive | ZTA DNA inh trip inactive
CCn1c(C)cc(C(=O)CN2C(=O)c3ccccc3S2(=O)=O)c1C	none (no result: EBNA-1 inh)
COC(=O)C1=C(C)N(C)C(=NCc2ccccc2C(F)(F)F)NC1c1ccc(C(F)(F)F)cc1 (configuration not stated)	none (no result: EBNA-1 inh, ZTA counter)
CCOC(=O)CC(NC(=O)C1c2ccccc2Oc2ccccc21)c1ccccc1Cl (configuration not stated)	EBNA-1 inh 102 | EBNA-1 confirm inactive | ZTA DNA inh trip inactive
NC(=O)c1cccc(NC(=O)Nc2ccc(Cl)cc2)c1	EBNA-1 inh 38 | EBNA-1 confirm inactive | ZTA DNA inh trip inactive
Cc1onc(-c2ccccc2Cl)c1C(=O)N1CCCC1	none
NC(=O)c1ccc(NC(=O)COC(=O)/C=C/c2ccc3c(c2)OCO3)cc1	EBNA-1 inh 32 | EBNA-1 confirm inactive | ZTA DNA inh trip inactive
COc1ccccc1-n1c(Cc2cccc3ccccc23)nnc1SCC(=O)O	none (no result: EBNA-1 inh, ZTA counter)
